Article PMC8035306 (Journal of medicinal chemistry, 2021)

Key:
PRMT6 [1] = molecular target: T1, PRMT6 (Homo sapiens, UniProt Q96LA8); assay: PRMT6 radiometric biochemical assay, 2 h preincubation
PRMT6 [2] = molecular target: T1, PRMT6; assay: Methyltransferase selectivity panel: PRMT6; type: biochemical; conditions: at 1 and 10 μM
In short: (§1)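 Panel of 33 methyltransferases (8 PRMTs, 21 PKMTs, 3 DNMTs, 1 RNA methyltransferase) run by an earlier published protocol. Test compound at 1 μM and 10 μM; n = 3.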

[3] = tested on: other 32 methyltransferases (PRMTs, PKMTs, DNMTs, RNA methyltransferase); assay: Methyltransferase selectivity panel: other 32 methyltransferases; type: biochemical; conditions: at 1 and 10 μM
In short: as §1

PRMT6 [4] = molecular target: T1, PRMT6; assay: Mass spectrometry analysis for assessing covalent binding; conditions: PRMT6 incubated with compound for 2 h
In short: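 Purified PRMT6 incubated with a 20-fold molar excess of test compound at room temperature, then acidified with 0.1% trifluoroacetic acid (aq.). Sample separated by HPLC on a 5–95% acetonitrile/water gradient and analysed by electrospray-ionisation time-of-flight mass spectrometry for mass shifts indicating covalent adducts.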

HEK293T cells = assay: Toxicity to HEK293T cells seen in the cellular PRMT6 assay; type: cell-based; conditions: 20 h
HEK293T = assay: Cell viability assay; type: cell-based; conditions: up to 10 μM, 3 days treatment
In short: (§2)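 Cells seeded at 1 × 10^4 per well and left 24 h, then exposed for 3 days to serially diluted test compound starting at 10 μM. CCK-8 (WST-8) reagent added, followed by 4 h at 37 °C; absorbance read at 450 nm. Results given as average ± SD of three replicate experiments.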

PNT2 = assay: Cell viability assay; type: cell-based; conditions: PNT2, up to 10 μM, 3 days treatment
In short: as §2

MCF-7 = assay: Cell viability assay; type: cell-based; conditions: MCF-7, up to 10 μM, 3 days treatment
In short: as §2

[5] = molecular target: Flag-tagged PRMT6 in HEK293T cells (Homo sapiens, UniProt Q96LA8); assay: Cellular PRMT6 assay; type: cell-based; conditions: 20 h, up to 10 μM
Flag-tagged PRMT6 in HEK293T cells, sequence (Q96LA8 whole entry): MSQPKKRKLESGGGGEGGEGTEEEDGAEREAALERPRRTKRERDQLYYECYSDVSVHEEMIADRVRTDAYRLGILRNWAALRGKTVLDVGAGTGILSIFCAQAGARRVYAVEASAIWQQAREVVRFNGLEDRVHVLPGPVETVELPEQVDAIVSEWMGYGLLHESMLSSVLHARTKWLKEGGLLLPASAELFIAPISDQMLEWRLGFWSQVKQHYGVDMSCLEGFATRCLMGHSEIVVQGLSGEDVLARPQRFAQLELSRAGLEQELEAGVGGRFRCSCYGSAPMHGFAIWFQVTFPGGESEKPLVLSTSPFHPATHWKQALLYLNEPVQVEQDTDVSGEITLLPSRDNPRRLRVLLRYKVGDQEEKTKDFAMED

T1 sequence (Q96LA8 whole entry): as above

| SMILES | decrease in the IC50 value after compound preincubation with PRMT6 (PRMT6 [1]; 2 h preincubation versus no incubation) | pattern of inhibition with respect to SAM cofactor and peptide substrate (PRMT6 [1]; 2 h preincubation, IC50 at various SAM or peptide concentrations) | inhibition of PRMT6 in methyltransferase panel (PRMT6 [2]) | inhibition of other 32 methyltransferases [3] | covalent modification of PRMT6 (PRMT6 [4]) | toxicity to HEK293T cells (HEK293T cells; up to 10 μM) | toxicity (cell viability) (HEK293T) | toxicity (cell viability) (PNT2) | toxicity (cell viability) (MCF-7) | activity against PRMT6 (in words) (PRMT6 [1]) | reduction of cellular levels of H3R2me2a [5] | reduction of cellular levels of H4R3me2a [5] | toxicity to HEK293T cells (HEK293T cells; at 30 μM) |
| --- | --- | --- | --- | --- | --- | --- | --- | --- | --- | --- | --- | --- | --- |
| Cc1cc(C)cc([C@@H]2c3cc(C)ccc3NC(=O)CN2C(=O)c2ccc(Br)s2)c1 [(R)-2, 4-(5-bromothiophene-2-carbonyl)-5-(3,5-dimethylphenyl)-7-methyl-1,3,4,5-tetrahydro-2H-benzo[e][1,4]diazepin-2-one] | more than 100 fold | noncompetitive | potently inhibited | did not significantly inhibit | No covalent modification | did not show significant toxicity | Neither (R)-2 nor (S)-2 showed any significant toxicity | Neither (R)-2 nor (S)-2 showed any significant toxicity | Neither (R)-2 nor (S)-2 showed any significant toxicity |  |  |  |  |
| Cc1cc(C)cc([C@H]2c3cc(C)ccc3NC(=O)CN2C(=O)c2ccc(Br)s2)c1 [(S)-2, 4-(5-bromothiophene-2-carbonyl)-5-(3,5-dimethylphenyl)-7-methyl-1,3,4,5-tetrahydro-2H-benzo[e][1,4]diazepin-2-one] |  |  | did not significantly inhibit | did not significantly inhibit |  |  | Neither (R)-2 nor (S)-2 showed any significant toxicity | Neither (R)-2 nor (S)-2 showed any significant toxicity | Neither (R)-2 nor (S)-2 showed any significant toxicity | inactive | did not significantly reduce | did not significantly reduce | significant toxicity |
